Publication PMC8906099 (Current Research in Parasitology & Vector-borne Diseases, 2021)
Converted amounts (≈) assume the structure as drawn. Like-named read-outs stand apart in the source and are kept apart here.

What was measured:
[1] = test system: amastigotes of T. cruzi Sylvio X10/4 strain; assay: Trypanocidal activity against intracellular amastigotes in C2C12 cells; format: cell-based; conditions: Trypanosoma cruzi, C2C12, 72 h, read-out: IC50 ± SD, amastigotes
Method in brief: (§1)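 Trypomastigotes from C2C12 co-culture (DMEM, 10% FBS, 25 mM HEPES, pH 7.2) were seeded with C2C12 cells at a 1:15 infection rate. Test compound (0.19–100 μM, 2-fold, 0.1% DMSO) was added at the start. After 72 h at 37 °C, 5% CO2, cells were stained with DAPI 2 h and imaged confocally. Amastigote and host nuclei were told apart by size. IC50 came from sigmoid fits of the infection ratio normalised to controls. Mean ± SD, three experiments in triplicate.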

[2] = test system: amastigotes of T. cruzi Sylvio X10/7 strain; assay: as above; format: cell-based, Trypanosoma cruzi; conditions: Trypanosoma cruzi, C2C12, 72 h, read-out: IC50 ± SD, amastigotes, Sylvio X10/7 strain, 72 h incubation
Method in brief: as §1

Trichomonas vaginalis = conditions: ref Carapina da Silva et al., 2019, cited from earlier work
[3] = Cytotoxicity in non-infected cells; format: cell-based, murine; conditions: mouse, non-infected C2C12 cells
Method in brief: (§2)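 Non-infected C2C12 cells (5 × 10^4 per well) were plated for 24 h. Test compound (0.19–100 μM, 2-fold, 0.1% DMSO) was then added for 72 h at 37 °C. Controls were untreated, DMSO 0.4% and Triton 15%. After a PBS wash, MTT (2 mg/ml) was added for 4 h, and absorbance was read at 450 nm (reference 620 nm). CC50 came from sigmoid fits. SI = CC50/IC50 against CA-I/72 amastigotes at 72 h.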

non-infected C2C12 cells = assay: Cytotoxicity in non-infected cells; format: cell-based, murine; conditions: non-infected C2C12 CC50 / IC50 amastigotes CA-I/72 strain, 72 h
Method in brief: as §2

[4] = Time-course cytotoxicity in infected C2C12 cells; format: cell-based, murine; conditions: mouse
Method in brief: (§3)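 This uses the CA-I/72 time-course infection format: a 48 h pre-infection of C2C12 cells, then test compound at 0.19–100 μM for 8, 12, 24 or 48 h, with DAPI imaging. Host viability was the total host cell count divided by the mean count of 0.1% DMSO controls. CC50 came from sigmoid fits. SI = CC50/IC50 against amastigotes at the matching time.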

[5] = test system: C2C12 cells infected with intracellular amastigotes of T. cruzi (CA-I/72 strain); assay: Time-course cytotoxicity in infected C2C12 cells; format: cell-based, murine; conditions: infected C2C12 vs amastigotes CA-I/72, time-course
Method in brief: as §3

[6] = Cytotoxicity in non-infected cells; format: cell-based, monkey; conditions: monkey, non-infected LLC-MK2 cells
Method in brief: (§4)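 LLC-MK2 monkey kidney cells, grown in RPMI with 10% FBS at 37 °C and 5% CO2, were plated and after 24 h exposed to test compound (0.19–100 μM, 2-fold dilutions, 0.1% DMSO) for 72 h at 37 °C. Controls were untreated cells, 0.4% DMSO and 15% Triton. After a PBS wash, MTT (2 mg/ml) was added for 4 h, and absorbance read at 450/620 nm. SI is CC50 divided by the 72 h CA-I/72 intracellular amastigote IC50.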

[7] = test system: non-infected LLC-MK2 cells; assay: Cytotoxicity in non-infected cells; format: cell-based, monkey; conditions: non-infected LLC-MK2 CC50 / IC50 amastigotes CA-I/72 strain, 72 h
Method in brief: as §4

[8] = test system: amastigotes of T. cruzi CA-I/72 strain; assay: Trypanocidal activity against intracellular amastigotes in C2C12 cells; format: cell-based; conditions: Trypanosoma cruzi, C2C12, 72 h, read-out: IC50 ± SD, amastigotes
Method in brief: as §1

[9] = Cytotoxicity in infected C2C12 cells after 72 h; format: cell-based, murine; conditions: mouse
Method in brief: (§5)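 C2C12 cells were infected with trypomastigotes (1:15) together with test compound (0.19–100 μM, 0.1% DMSO) for 72 h at 37 °C, 5% CO2. Host nuclei were counted by DAPI high-content imaging. Viability was the cell count relative to the DMSO-control mean. CC50 came from sigmoid fits. SI = CC50/IC50 against intracellular amastigotes of the same strain at 72 h.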

infected C2C12 cells = assay: Cytotoxicity in infected C2C12 cells after 72 h; format: cell-based, murine; conditions: 72 h
Method in brief: as §5

[10] = test system: trypomastigotes of T. cruzi (Sylvio X10/4 strain); assay: Trypanocidal activity against trypomastigotes; format: cell-based; conditions: Trypanosoma cruzi, 72 h, read-out: IC50 ± SD, trypomastigotes
Method in brief: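 Sylvio X10/4 trypomastigotes were taken from amastigote culture supernatant and seeded at 1 × 10^6 per well. Test compound was added at 0.19–100 μM (0.1% DMSO), with benznidazole (0.019–10 μM) and DMSO controls. Incubation was 72 h at 37 °C, 5% CO2. Viability was read with resazurin (40 μM in PBS), fluorescence 530/630 nm. IC50 came from sigmoid dose–response fits.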

[11] = test system: intracellular amastigotes of T. cruzi CA-I/72 strain; assay: Time-course study against intracellular amastigotes; format: cell-based; conditions: Trypanosoma cruzi, read-out: IC50 ± SD
Method in brief: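 CA-I/72 trypomastigotes were incubated with C2C12 cells for 48 h to form intracellular amastigotes. Test compound was then added (0.19–100 μM, 2-fold, 0.1% DMSO), with benznidazole and DMSO controls. Incubation ran 8, 12, 24 or 48 h at 37 °C, 5% CO2. Growth inhibition was read by DAPI high-content imaging. IC50 came from sigmoid fits of the normalised infection ratio. Time trend was tested by linear regression and ANOVA.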

[12] = test system: amastigotes of T. cruzi Brazil strain; assay: Trypanocidal activity against intracellular amastigotes in C2C12 cells; format: cell-based; conditions: Trypanosoma cruzi, C2C12, 72 h, read-out: IC50 ± SD, amastigotes
Method in brief: as §1

[13] = test system: several Streptococcus species; conditions: ref Vieira et al., 2018; cited from earlier work
female BALB/c mice = assay: Acute oral toxicity test in mice; format: in vivo; conditions: for DA/TA (dead animals/total animals) / Mortality / Signs of toxicity: 14 days
Method in brief: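 Six-week-old female BALB/c mice (25–30 g), five per group. Single oral dose of 300 or 1,000 mg/kg test compound in Tween 80/ethanol/water (7:3:90), with a vehicle group. Clinical signs (ataxia, tremor, salivation, ptosis, seizures and others) watched continuously for 1 h, periodically over 24 h, then daily to day 14. Mortality recorded.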

P. falciparum = conditions: ref Aher et al., 2011, cited from earlier work
[14] = C2C12 cells infected with T. cruzi Brazil strain
[15] = C2C12 cells infected with T. cruzi CA-I/72 strain
[16] = C2C12 cells infected with T. cruzi Sylvio X10/4 strain
[17] = C2C12 cells infected with T. cruzi Sylvio X10/7 strain
[18] = infected C2C12, Sylvio X10/4 strain
[19] = infected C2C12, Sylvio X10/7 strain

SMILES	IC50 [1] [µM]	IC50 [2] [µM]	CC50 at 72 h [3] [µM]	SI (CC50/IC50) (non-infected C2C12 cells)	CC50 at 8 h [4] [µM]	CC50 at 12 h [4] [µM]	CC50 at 24 h [4] [µM]	CC50 at 48 h [4] [µM]	SI (CC50/IC50) ([5]; 12 h)	SI (CC50/IC50) ([5]; 24 h)	SI (CC50/IC50) ([5]; 48 h)	CC50 at 72 h [6] [µM]	SI (CC50/IC50) [7]	IC50 [8] [µM]	CC50 at 72 h [9, 14] [µM]	CC50 at 72 h [9, 15] [µM]	CC50 at 72 h [9, 16] [µM]	CC50 at 72 h [9, 17] [µM]	SI (CC50/IC50) (infected C2C12 cells; infected C2C12, Brazil strain)	SI (CC50/IC50) (infected C2C12 cells; infected C2C12, CA-I/72 strain)	also measured
O=C(/C=C/c1ccccc1)/C=C/c1ccccc1 [DBA 1, (1E,4E)-1,5-diphenylpenta-1,4-dien-3-one]	34 ± 2.92	11.7 ± 0.81	40.1 ± 1.25	8.59	12.2 ± 1.15	2 ± 0.42	0.28 ± 0.04	0.03 ± 0.02	0.02	0.007	0.002	16.6 ± 0.61	3.54	4.67 ± 1.96	7.32 ± 0.41	5.74 ± 1.95	3.8 ± 0.24	3.29 ± 1	0.35	1.22	reduction in the parasitic viability (Trichomonas vaginalis; after 24 h incubation): 98.8%; IC50 (Trichomonas vaginalis): 50 µM; SI (CC50/IC50) (infected C2C12 cells; [18]): 0.11; SI (CC50/IC50) (infected C2C12 cells; [19]): 0.28; IC50 [10]: 41.2 ± 2.25 µM; IC50 ([11]; 8 h): > 100 µM; IC50 ([11]; 12 h): 76.8 ± 1.39 µM; IC50 ([11]; 24 h): 37.5 ± 1.01 µM; IC50 ([11]; 48 h): 14.6 ± 1.1 µM; IC50 [12]: 21.1 ± 2.51 µM; MIC [13]: 100 µg/mL (≈ 427 µM)
COc1ccc(/C=C/C(=O)/C=C/c2ccc(OC)c(OC)c2)cc1OC [DBA 3, (1E,4E)-1,5-bis-(3,4-dimethoxyphenyl)penta-1,4-dien-3-one]	9.63 ± 1.58	4.87 ± 0.05	20.8 ± 0.67	> 10	29.8 ± 1.32	2.79 ± 0.3	0.21 ± 0.13	0.22 ± 0.17	0.04	0.003	0.05	11.5 ± 0.34	7.62	1.51 ± 0.42	1.73 ± 0.05	1.62 ± 0.22	1.25 ± 0.02	1.15 ± 0.29	0.43	1.07	Acute toxicity (general signs of toxicity or mortality) (female BALB/c mice; oral doses 300 and 1,000 mg/kg, 14-day period): no toxic effects; DA/TA (dead animals/total animals) (female BALB/c mice; single oral dose 300 mg/kg): 0/5; Mortality (female BALB/c mice; single oral dose 300 mg/kg): 0%; Signs of toxicity (female BALB/c mice; single oral dose 300 mg/kg): None; DA/TA (dead animals/total animals) (female BALB/c mice; single oral dose 1,000 mg/kg): 0/5; Mortality (female BALB/c mice; single oral dose 1,000 mg/kg): 0%; Signs of toxicity (female BALB/c mice; single oral dose 1,000 mg/kg): None; SI (CC50/IC50) (non-infected C2C12 cells; listed as 3): 13.78; SI (CC50/IC50) (infected C2C12 cells; [18]): 0.13; SI (CC50/IC50) (infected C2C12 cells; [19]): 0.23; IC50 [10]: 11.5 ± 1.36 µM; IC50 ([11]; 8 h): > 100 µM; IC50 ([11]; 12 h): 63.3 ± 3.87 µM; IC50 ([11]; 24 h): 62.1 ± 1.52 µM; IC50 ([11]; 48 h): 3.72 ± 0.56 µM; IC50 [12]: 3.91 ± 0.25 µM; IC50 (P. falciparum; chloroquine-resistant strain): 1.69 µM; IC50 (P. falciparum; chloroquine-sensitive strain): 1.97 µM
